ChEMBL document CHEMBL1208666, “Novel 6,8-dibromo-4(3H)quinazolinone derivatives of anti-bacterial and anti-fungal activities” (2010)
In brackets after ≈: the same amount, converted by molar mass.

How the values were obtained:
Candida albicans [1] = test: Antifungal activity against Candida albicans after 48 hrs by agar streak dilution method; format: functional
Summary of the method: (§1)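 Fungal MIC by agar streak dilution on Sabouraud dextrose agar. Compound stock in DMSO was added in graded amounts to molten sterile medium at 40–50 °C. This was poured 3–4 mm deep and left to solidify. Fungal suspension of about 10^5 cfu/ml was applied to the serially diluted plates. Plates were incubated at 37 °C for 48 h.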

Salmonella typhimurium [2] = test: Antibacterial activity against Salmonella Typhimurium at 100 ug/ml after 24 hrs by paper disc diffusion technique; format: functional, Salmonella enterica subsp. enterica serovar Typhimurium; settings: Salmonella enterica, read-out: IZ
Summary of the method: (§2)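 Paper disc diffusion on Mueller Hinton agar, autoclaved at 120 °C for 30 min. Medium at 40–50 °C was seeded at 1 ml/100 ml with a 10^5 cfu/ml suspension matched to 0.9 McFarland. It was poured 3–4 mm deep, and discs with compound in DMSO were laid on it. Plates were pre-incubated 1 h at room temperature, then 37 °C for 24 h. The inhibition zone was measured.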

Staphylococcus aureus [3] = test: Antibacterial activity against Staphylococcus aureus after 24 hrs by agar streak dilution method; format: functional
Summary of the method: (§3)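 Agar streak dilution on Mueller Hinton agar. Compound stock in DMSO was added in graded amounts to molten sterile agar at 40–50 °C. This was poured 3–4 mm deep and left to solidify. Bacterial suspension of about 10^5 cfu/ml was applied to the serially diluted plates. Plates were incubated at 37 °C for 24 h to read the MIC. Strains were food-poisoning isolates from animal byproducts.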

Bacillus cereus [4] = test: Antibacterial activity against Bacillus cereus at 100 ug/ml after 24 hrs by paper disc diffusion technique; format: functional; settings: read-out: IZ; summary of the method: as §2
Salmonella typhimurium [5] = test: Antibacterial activity against Salmonella Typhimurium after 24 hrs by agar streak dilution method; format: functional, Salmonella enterica subsp. enterica serovar Typhimurium; settings: Salmonella enterica; summary of the method: as §3
Escherichia coli [6] = test: Antibacterial activity against Escherichia coli O157 at 100 ug/ml after 24 hrs by paper disc diffusion technique; format: functional; settings: O157, 24 h, read-out: IZ
Bacillus cereus [7] = test: Antibacterial activity against Bacillus cereus after 24 hrs by agar streak dilution method; format: functional; summary of the method: as §3
Listeria monocytogenes [8] = test: Antibacterial activity against Listeria monocytogenes after 24 hrs by agar streak dilution method; format: functional; summary of the method: as §3
Listeria monocytogenes [9] = test: Antibacterial activity against Listeria monocytogenes at 100 ug/ml after 24 hrs by paper disc diffusion technique; format: functional; settings: read-out: IZ; summary of the method: as §2
Candida albicans [10] = test: Antifungal activity against Candida albicans at 100 ug/ml after 48 hrs by paper disc diffusion technique; format: functional; settings: read-out: IZ
Summary of the method: (§4)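 Paper disc diffusion on Sabouraud dextrose agar, autoclaved at 120 °C for 30 min. Medium at 40–50 °C was seeded at 1 ml/100 ml with a 10^5 cfu/ml fungal suspension matched to 0.9 McFarland. It was poured 3–4 mm deep, and compound discs in DMSO were applied. Plates were pre-incubated 1 h at room temperature, then 28 °C for 48 h. The inhibition zone was recorded.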

Pseudomonas aeruginosa [11] = test: Antibacterial activity against Pseudomonas aeruginosa after 24 hrs by agar streak dilution method; format: functional; summary of the method: as §3
Escherichia coli [12] = test: Antibacterial activity against Escherichia coli O157 after 24 hrs by agar streak dilution method; format: functional; settings: O157, 24 h
Staphylococcus aureus [13] = test: Antibacterial activity against Staphylococcus aureus at 100 ug/ml after 24 hrs by paper disc diffusion technique; format: functional; settings: read-out: IZ; summary of the method: as §2
Pseudomonas aeruginosa [14] = test: Antibacterial activity against Pseudomonas aeruginosa at 100 ug/ml after 24 hrs by paper disc diffusion technique; format: functional; settings: read-out: IZ; summary of the method: as §2
Aspergillus flavus [15] = test: Antifungal activity against Aspergillus flavus at 100 ug/ml after 48 hrs by paper disc diffusion technique; format: functional; settings: read-out: IZ; summary of the method: as §4
Aspergillus flavus [16] = test: Antifungal activity against Aspergillus flavus after 48 hrs by agar streak dilution method; format: functional; summary of the method: as §1

## O=C(N/N=C/c1ccc(Cl)c(Cl)c1)c1ccc(-n2c(-c3ccccc3)nc3c(Br)cc(Br)cc3c2=O)cc1
Candida albicans [1]
  MIC: 25 µg/mL (≈ 37.2 µM)
Salmonella typhimurium [2]
  zone of inhibition at 100 µg/mL: 11 mm
Staphylococcus aureus [3]
  MIC: 25 µg/mL (≈ 37.2 µM)
Bacillus cereus [4]
  zone of inhibition at 100 µg/mL: 17 mm
Salmonella typhimurium [5]
  MIC: 50 µg/mL (≈ 74.5 µM)
Escherichia coli [6]
  zone of inhibition at 100 µg/mL: 14 mm
Bacillus cereus [7]
  MIC: 1.56 µg/mL (≈ 2.32 µM)
Listeria monocytogenes [8]
  MIC: 25 µg/mL (≈ 37.2 µM)
Listeria monocytogenes [9]
  zone of inhibition at 100 µg/mL: 13 mm
Candida albicans [10]
  zone of inhibition at 100 µg/mL: 11 mm
Pseudomonas aeruginosa [11]
  MIC: 25 µg/mL (≈ 37.2 µM)
Escherichia coli [12]
  MIC: 25 µg/mL (≈ 37.2 µM)
Staphylococcus aureus [13]
  zone of inhibition at 100 µg/mL: 14 mm
Pseudomonas aeruginosa [14]
  zone of inhibition at 100 µg/mL: 14 mm
Aspergillus flavus [15]
  zone of inhibition at 100 µg/mL: 12 mm
Aspergillus flavus [16]
  MIC: 19 µg/mL (≈ 28.3 µM)

## Cc1ccc(C2SCC(=O)N2NC(=O)c2ccc(-n3c(-c4ccccc4)nc4c(Br)cc(Br)cc4c3=O)cc2)cc1 (configuration not stated)
Candida albicans [1]
  MIC: 30 µg/mL (≈ 43.5 µM)
Salmonella typhimurium [2]
  zone of inhibition at 100 µg/mL: 15 mm
Staphylococcus aureus [3]
  MIC: > 50 µg/mL
Bacillus cereus [4]
  zone of inhibition at 100 µg/mL: 9 mm
Salmonella typhimurium [5]
  MIC: 7 µg/mL (≈ 10.1 µM)
Escherichia coli [6]
  zone of inhibition at 100 µg/mL: 9 mm
Bacillus cereus [7]
  MIC: 50 µg/mL (≈ 72.4 µM)
Listeria monocytogenes [8]
  MIC: 50 µg/mL (≈ 72.4 µM)
Listeria monocytogenes [9]
  zone of inhibition at 100 µg/mL: 10 mm
Candida albicans [10]
  zone of inhibition at 100 µg/mL: 10 mm
Pseudomonas aeruginosa [11]
  MIC: 10.1 µg/mL (≈ 14.6 µM)
Escherichia coli [12]
  MIC: > 50 µg/mL
Staphylococcus aureus [13]
  zone of inhibition at 100 µg/mL: 10 mm
Pseudomonas aeruginosa [14]
  zone of inhibition at 100 µg/mL: 16 mm
Aspergillus flavus [15]
  zone of inhibition at 100 µg/mL: 16 mm
Aspergillus flavus [16]
  MIC: 12.5 µg/mL (≈ 18.1 µM)
